Each structure is given as a SMILES string.

One experiment has as its system Fusarium graminearum. Put plainly: Antifungal activity against Gibberella zeae assessed as inhibition of mycelium growth at 100 ug/ml after 48 hrs. Type of experiment: functional. The following applies: read-out: GI. In outline:
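Poisoned-medium plate test: compound mixed into molten medium and poured into dishes; once set, each plate was seeded with a 5 mm mycelium disk, inverted, and held at 28 °C for 48 h. The blank control was medium without sample, and tests were run in triplicate. Mycelial diameter was measured, and inhibition was taken as I = [(C − T)/C] × 100%, with C the mean blank diameter and T the mean treated diameter.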

The next experiment relates to Botrytis cinerea. Put plainly: Antifungal activity against Botryotinia fuckeliana assessed as inhibition of mycelium growth at 100 ug/ml after 48 hrs. In kind it is functional. The following applies: read-out: GI. In outline: (§1)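 Poisoned-agar mycelial growth test. Compound mixed into medium and poured into dishes. Once solidified, plates were inoculated with a 5 mm mycelium disk, inverted and incubated at 28 °C for 48 h. Medium without sample served as blank. Mycelial elongation radius was measured in triplicate. Inhibition (%) = [(C − T)/C] × 100, where C and T are the mean mycelial diameters of the blank and the treated plates.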

The next experiment concerns Rhizoctonia solani. Put plainly: Antifungal activity against Rhizoctonia solani assessed as inhibition of mycelium growth at 100 ug/ml after 48 hrs. In kind it is functional. The following applies: read-out: GI. In outline:
as §1

The test system of another experiment is Alternaria solani. Put plainly: Antifungal activity against Alternaria solani assessed as inhibition of mycelium growth at 100 ug/ml after 48 hrs. Type of experiment: functional. The following applies: read-out: GI. The essentials: as §1
For another experiment, the system named is Alternaria alternata. Put plainly: Antifungal activity against Alternaria alternata Keissler assessed as inhibition of mycelium growth at 100 ug/ml after 48 hrs. Type of experiment: functional. The following applies: read-out: GI. The essentials: as §1
Experiment [1] is described as follows: Antifungal activity against Colletotrichum orbiculare assessed as inhibition of mycelium growth at 100 ug/ml after 48 hrs. Type of experiment: functional. The essentials: as §1
A short description of experiment [2]: Inhibition of Escherichia coli PDHC-E1 expressed in Escherichia coli TB1 using 2,6-dichlorophenolindophenol as substrate after 3 mins. The essentials:
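MBP-fusion enzyme was expressed in E. coli TB1 grown in LB with 2% glucose and ampicillin at 37 °C to A600 0.6–0.8, then induced with 0.5 mM IPTG for 7 h at 25 °C. Protein was purified by MBP affinity to >95% purity and quantified by Bradford. The assay buffer was 50 mM K3PO4 pH 7.2 with 2.0 mM pyruvate substrate and 0.8 mM 2,6-DCIP. Enzyme and inhibitor were preincubated 3 min at 37 °C, and then ThDP was added to start the reaction. DCIP reduction was read at 600 nm. IC50 was obtained by fitting initial rates against varied inhibitor concentration to the Hill equation.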

The IC50 is the concentration at which inhibition is half-maximal. In the case of `Cc1ncc(Cn2nnc(COc3ccc([N+](=O)[O-])cc3)c2I)c(N)n1`, the inhibition of growth at 100 µg/mL in the experiment with Fusarium graminearum was 68%; in the experiment on Botrytis cinerea it was 84%; with Rhizoctonia solani, 97%; in the experiment on Alternaria solani, 66%; in the experiment on Alternaria alternata it was 59%. Further, the growth inhibition (GI) in experiment [1] stood at 35%. In addition, in experiment [2], the IC50 came out at 5.33 µM.

The compound `Cc1ncc(Cn2cc(COc3cccc(C(F)(F)F)c3)nn2)c(N)n1` yielded a half-inhibitory concentration (IC50) in experiment [2] of 32.7 µM.

Take `Cc1ncc(Cn2cc(COc3ccc([N+](=O)[O-])cc3[N+](=O)[O-])nn2)c(N)n1`: the inhibition of growth at 100 µg/mL in the experiment on Fusarium graminearum stood at 48%; in the experiment with Botrytis cinerea it was 54%; in the experiment on Rhizoctonia solani it was 0%; in the experiment on Alternaria solani, 0%; with Alternaria alternata, 0%. Besides, the growth inhibition (GI) in experiment [1] is 42%. Besides, in experiment [2], the IC50 was 11.3 µM.

As for `Cc1ncc(Cn2nnc(COc3ccccc3)c2I)c(N)n1`, the inhibition of growth at 100 µg/mL in the experiment with Fusarium graminearum was 59%; in the experiment on Botrytis cinerea, 88%; in the experiment on Rhizoctonia solani, 96%; in the experiment on Alternaria solani, 57%; in the experiment on Alternaria alternata, 23%. Further, the growth inhibition (GI) in experiment [1] worked out at 45%. The compound further had an IC50 in experiment [2] of 19.6 µM.

`Cc1ncc(Cn2cc(COc3ccc(Cl)cc3Cl)nn2)c(N)n1` displayed an IC50 in experiment [2] of 18.7 µM.

In experiment [2], `COC(=O)Cc1ccc(OCc2cn(Cc3cnc(C)nc3N)nn2)cc1` registered an IC50 of 102 µM.

For the compound `Cc1ncc(Cn2cc(COc3ccc([N+](=O)[O-])cc3Cl)nn2)c(N)n1`, the inhibition of growth at 100 µg/mL was 0% in the experiment on Fusarium graminearum; 44% with Botrytis cinerea; 31% with Rhizoctonia solani; 20% with Alternaria solani; 36% with Alternaria alternata. In addition, in experiment [1], the growth inhibition (GI) worked out at 57%.

For `Cc1ncc(Cn2cc(COc3ccc(Cl)cc3)nn2)c(N)n1`, the inhibition of growth at 100 µg/mL in the experiment with Fusarium graminearum is 51%; in the experiment with Botrytis cinerea, 73%; with Rhizoctonia solani, 23%; in the experiment with Alternaria solani, 44%; in the experiment with Alternaria alternata, 52%. For the same compound, the growth inhibition (GI) in experiment [1] is 50%. This compound yielded an IC50 in experiment [2] of 26.4 µM.

`COc1ccc(OCc2cn(Cc3cnc(C)nc3N)nn2)cc1` registered an IC50 in experiment [2] of 81.6 µM.

`Cc1ncc(Cn2cc(COc3ccc(Cl)c(C)c3)nn2)c(N)n1` registered an IC50 in experiment [2] of 26.2 µM.

For the compound `CCOC(=O)c1ccc(OCc2cn(Cc3cnc(C)nc3N)nn2)cc1`, inhibition in experiment [2] was half-maximal at 28.8 µM (IC50).

`Cc1ccc(Cl)c(OCc2cn(Cc3cnc(C)nc3N)nn2)c1` had an IC50 in experiment [2] of 29 µM.

In the case of `Cc1ncc(Cn2cc(COc3ccccc3)nn2)c(N)n1`, the inhibition of growth at 100 µg/mL is 0% in the experiment on Fusarium graminearum; 53% in the experiment on Botrytis cinerea; 0% in the experiment on Rhizoctonia solani; 25% with Alternaria solani; 43% with Alternaria alternata. In experiment [1], the growth inhibition (GI) was 40%.

For the compound `Cc1ncc(Cn2cc(COc3ccc(C(=O)O)cc3)nn2)c(N)n1`, the inhibition of growth at 100 µg/mL came to 21% with Fusarium graminearum; 67% with Botrytis cinerea; 0% with Rhizoctonia solani; 33% in the experiment with Alternaria solani; 57% with Alternaria alternata. Further, the growth inhibition (GI) in experiment [1] came out at 42%.

Turning to `CC1COC(Cn2cncn2)(c2ccc(Oc3ccc(Cl)cc3)cc2Cl)O1` (configuration not stated) [DIFENOCONAZOLE], the inhibition of growth at 100 µg/mL worked out at 98% with Fusarium graminearum; 96% in the experiment with Botrytis cinerea; 100% in the experiment with Rhizoctonia solani; 100% in the experiment on Alternaria solani; 100% with Alternaria alternata. Besides, in experiment [1], the growth inhibition (GI) was 97%.

`Cc1ncc(Cn2cc(COc3ccccc3[N+](=O)[O-])nn2)c(N)n1` displayed an IC50 in experiment [2] of 36.3 µM.

In experiment [2], `Cc1ncc(Cn2cc(COc3ccc(F)cc3Cl)nn2)c(N)n1` yielded an IC50 of 43.3 µM.

On to `Cc1ncc(Cn2cc(COc3ccc([N+](=O)[O-])cc3)nn2)c(N)n1`, for which the inhibition of growth at 100 µg/mL is 0% with Fusarium graminearum; 37% in the experiment with Botrytis cinerea; 24% in the experiment on Rhizoctonia solani; 24% in the experiment on Alternaria solani; 33% in the experiment on Alternaria alternata. Also, the growth inhibition (GI) in experiment [1] worked out at 43%.
